Measurements: ChEMBL document CHEMBL2057113, “Modern phenotypic drug discovery is a viable, neoclassic pharma strategy” (J Med Chem, 2012)
Where a name gives a salt, the structure may show the parent alone. The source made the active and inactive calls. The rule behind the calls is not given here.

Tests used:
[1] = Inhibition of endothelial cord area formation in endothelial precursor cells by CD31 cord area detection based phenotypic drug discovery based assay; format: functional
In short: (§1)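 384-well coculture of endothelial colony-forming cells (ECFC) with adipose-derived stromal cells (ADSC) at 37 °C, 5% CO2. Screening at 2 μM single point on CD31-positive cord area; actives retested in 10-point dose response, with CD31 cord area as cord formation read-out and total nuclei count as cytotoxicity read-out.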

[2] = Inhibition of cell migration in endothelial precursor cells by Oris cell migration kit based phenotypic drug discovery based assay; format: functional
[3] = Toxicity in endothelial precursor cells co-cultured with stromal precursor ADSC cells by total nuclei count detection based phenotypic drug discovery based assay; in short: as §1
[4] = Toxicity in human HeLa cells assessed as cell cycle arrest at G2M phase by flow cytometry based phenotypic drug discovery based assay
HEK293 = assay: Inhibition of ACC expressed in HEK293 cells assessed as effect on incorporation of [14C]acetate into triacylglycerol; format: cell-based; conditions: Homo sapiens
In short: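 HEK293 cells moved from growth medium (DMEM, 10% FBS) into Opti-MEM containing compound in 0.2% DMSO for 1 h, then labeled with 30 μM [14C]acetate for 4 h. Cells washed, dissolved in Triton X-100 (0.175%) with basic ethanol/isopropanol at room temperature; labeled triacylglycerol extracted into heptane and counted by liquid scintillation.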

[5] = target: Gamma-secretase (Homo sapiens) (UniProt Q96BI3+Q9NZ42+Q8WW43+P49768+Q92542+P49810); assay: Inhibition of human gamma secretase-expressed in HEK293 co-expressing human Notch-1 cells assessed as effect on enzyme-mediated Notch-1 processing up to 5 uM; format: cell-based
In short: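 HEK293 cells expressing a human Notch-1 construct lacking the extracellular ligand-binding domain (analogous to constitutively active mouse NotchΔE); γ-secretase cleavage detected with a mouse monoclonal antibody to the γ-secretase neoepitope of human Notch-1; tested up to 5 μM.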

Beta-secretase 1 = Beta-secretase 1 (Homo sapiens, UniProt P56817); assay: Inhibition of human BACE1 using BACE1-IgG construct by labeled substrate hydrolysis detection assay
In short: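 Soluble human BACE activity: purified BACE-IgG ectodomain construct hydrolyzing a labeled peptide substrate.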

Gamma-secretase = assay: Inhibition of human gamma secretase expressed in HEK293 cells coexpressing human APP by soluble beta-APP detection based ELISA; format: cell-based
In short: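 HEK293 cells expressing recombinant human APP; soluble APPsβ production measured by ELISA with a mouse monoclonal antibody to the β-secretase neoepitope of hAPP.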

U-87 MG [6] = assay: In-vivo inhibition of angiogenesis in human U87MG cells xenografted in athymic nude Harlan mouse at 10 mg/kg oral gavage dosed twice daily for 3 days measured 3 days post dose by fluorescence microscopy; format: functional, organism-based; design: dose 10 mg/kg; conditions: U-87MG ATCC
In short: (§2)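 U87MG glioblastoma cells mixed 1:1 with Matrigel, 5.0 × 10^6 cells injected subcutaneously into right rear flank of female athymic nude mice; grown to mean 250 mm3, randomized by tumor volume and body weight (10/group). Dosing twice daily for 3 days: sc in 100% peanut oil, or oral gavage in 10% acacia. Tumors excised, zinc-Tris fixed, paraffin sectioned at 4 μm.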

U-87 MG [7] = assay: In-vivo inhibition of angiogenesis in human U87MG cells xenografted in athymic nude Harlan mouse at 30 mg/kg, sc dosed twice daily for 3 days measured 3 days post dose by fluorescence microscopy; format: functional, organism-based; design: dose 30 mg/kg; conditions: U-87MG ATCC; in short: as §2

Beta-secretase 1, sequence (P56817 whole entry, the tested form may be a part): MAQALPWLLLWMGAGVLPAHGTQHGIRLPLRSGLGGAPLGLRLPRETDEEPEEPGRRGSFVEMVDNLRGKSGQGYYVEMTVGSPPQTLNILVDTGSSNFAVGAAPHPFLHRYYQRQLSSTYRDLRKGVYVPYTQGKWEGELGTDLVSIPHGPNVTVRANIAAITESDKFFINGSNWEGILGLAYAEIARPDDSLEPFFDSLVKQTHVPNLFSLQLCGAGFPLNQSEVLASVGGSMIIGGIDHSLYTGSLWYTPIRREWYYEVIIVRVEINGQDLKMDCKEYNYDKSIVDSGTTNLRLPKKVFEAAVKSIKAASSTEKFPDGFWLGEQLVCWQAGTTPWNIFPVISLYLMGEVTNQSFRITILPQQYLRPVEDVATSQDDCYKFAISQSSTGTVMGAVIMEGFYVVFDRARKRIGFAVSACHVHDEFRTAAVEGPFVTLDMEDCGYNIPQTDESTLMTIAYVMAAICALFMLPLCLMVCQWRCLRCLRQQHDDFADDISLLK

CNC(=O)c1cc(Oc2ccc(NC(=O)Nc3ccc(Cl)c(C(F)(F)F)c3)cc2)ccn1 [SORAFENIB TOSYLATE]
IC50 [1]: 0.00421 µM | IC50 [2]: 16.7 µM | EC50 [3]: 5.46 µM | EC50 [4]: > 10 µM

CCNC(=O)Nc1sc2ccccc2c1C(=O)N1CCC2(CC1)CC(=O)c1cc(-c3nccs3)ccc1O2
inhibition (HEK293): Active | EC50 [1]: 0.041 µM | IC50 [2]: 13 µM | EC50 [3]: > 10 µM | EC50 [4]: > 10 µM

Cc1ccc(OCC(=O)N[C@@H]2c3cc(NC(=O)COc4ccc(C#N)cc4C)ccc3C[C@H]2O)cc1
IC50 [1]: 2.5 µM | inhibition [5]: inactive | IC50 (Beta-secretase 1): 13.6 µM | IC50 (Gamma-secretase): > 5 µM | IC50 [3]: > 10 µM

CCN(CC)CCNC(=O)c1c(C)[nH]c(/C=C2\C(=O)Nc3ccc(F)cc32)c1C [SUNITINIB]
IC50 [1]: 0.0096 µM | IC50 [2]: 13.6 µM | inhibition (U-87 MG [6]): Active | EC50 [3]: > 10 µM | EC50 [4]: > 10 µM

Cc1ccc(OCC(=O)N[C@H]2c3cc(NC(=O)COc4ccc(C#N)cc4C)ccc3C[C@H]2O)cc1
IC50 [1]: 1.45 µM | inhibition [5]: inactive | IC50 (Beta-secretase 1): 4 µM | IC50 (Gamma-secretase): > 5 µM | IC50 [3]: > 10 µM

Cc1ccc(OCC(=O)N[C@H]2c3cc(NC(=O)[C@@H](C)Oc4ccc(C#N)cc4C)ccc3C[C@@H]2O)cc1 (mixture of isomers)
EC50 [1]: 0.021 µM | inhibition [5]: inactive | inhibition (U-87 MG [7]): Active | IC50 [2]: > 40 µM | EC50 [3]: > 10 µM | EC50 [4]: > 10 µM

Cc1ccc(OCC(=O)N[C@@H]2c3cc(NC(=O)COc4ccc(C#N)cc4C)ccc3C[C@@H]2O)cc1
IC50 [1]: 9.1 µM | inhibition [5]: inactive | IC50 (Beta-secretase 1): 45.6 µM | IC50 (Gamma-secretase): > 5 µM | IC50 [3]: > 10 µM

Cc1ccc(OCC(=O)N[C@H]2c3cc(NC(=O)COc4ccc(C#N)cc4C)ccc3C[C@@H]2O)cc1
IC50 [1]: 0.022 µM | inhibition [5]: inactive | IC50 (Beta-secretase 1): 0.142 µM | IC50 (Gamma-secretase): > 5 µM | IC50 [3]: > 10 µM
